Results taken from ChEMBL document CHEMBL1124697, “A new family of water-soluble, third generation antitumor platinum complexes” (J Med Chem, 1989).
Blank lines part the entries; values can stand above or below the substance they belong to.

Columns and labels:
Colon 26 [1] = experiment: Percent in life span when compound administered at 6.2 mg/kg against Colon 26 cells in balb/C mice; format: functional, organism-based; set-up: dose 6.2 mg/kg; conditions: Mus musculus
Method in brief: (§1)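 Colon 26 in Balb/C mice. Test agents given ip on days 1, 5 and 9 relative to tumor inoculation; mice observed 30 days. Median % increase in life span at optimal dose, with % survivors noted; ILS ≥25% over controls required for activity; ILS or body weight reduced ≥15% versus controls rated toxic.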

L1210 [2] = experiment: Percent survivors when compound administered at 12.5 mg/kg against L1210 leukemia cells in BDF1 mice; format: functional, organism-based; set-up: dose 12.5 mg/kg; conditions: Mus musculus
Method in brief: (§2)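 BDF1 mice inoculated with P388, L1210 or cisplatin-resistant L1210 leukemia. Compound given ip on days 1, 5 and 9 relative to tumor inoculation, and mice observed for 30 days. Median % increase in life span over controls and % survivors are reported at the optimal dose. Activity requires ILS ≥25%. Toxicity is rated when ILS or body weight is reduced by ≥15%.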

Colon 26 [3] = experiment: Percent survivors when compound administered at 6.2 mg/kg against Colon 26 cells in balb/C mice; format: functional, organism-based; set-up: dose 6.2 mg/kg; conditions: Mus musculus
Method in brief: (§3)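 Colon 26 tumor in Balb/C mice. Dosing ip on days 1, 5 and 9 after tumor inoculation, with a 30-day observation period. Readouts are median % increase in life span over control mice and % survivors, given at the optimal dose. Activity threshold is ILS ≥25%. A ≥15% drop in ILS or body weight is rated toxic.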

P388 [4] = experiment: Percent increase in life span when compound administered at 25.5 mg/kg against P388 leukemia cells in BDF1 mice; format: functional, organism-based; set-up: dose 25.5 mg/kg; conditions: Mus musculus
Method in brief: (§4)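 BDF1 mice bearing P388, L1210 or cisplatin-resistant L1210 leukemia; ip dosing on days 1, 5 and 9 relative to tumor inoculation, 30-day observation. Median % ILS over controls at optimal dose plus % survivors; ≥25% ILS counted as active, ≥15% reduction in ILS or body weight over controls rated toxic.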

P388 [5] = experiment: Percent survivors when compound administered at 25.5 mg/kg against P388 leukemia cells in BDF1 mice; format: functional, organism-based; set-up: dose 25.5 mg/kg; conditions: Mus musculus; method in brief: as §2
P388 [6] = experiment: Percent survivors when compound administered at 12.5 mg/kg against P388 leukemia cells in BDF1 mice; format: functional, organism-based; set-up: dose 12.5 mg/kg; conditions: Mus musculus; method in brief: as §2
P388 [7] = experiment: Percent increase in life span when compound administered at 12.5 mg/kg against P388 leukemia cells in BDF1 mice; format: functional, organism-based; set-up: dose 12.5 mg/kg; conditions: Mus musculus; method in brief: as §4
[8] = Water solubility was determined; format: ADME; conditions: buffer
P388 [9] = experiment: Percent survivors when compound administered at 25 mg/kg against P388 leukemia cells in BDF1 mice; format: functional; conditions: Mus musculus; method in brief: as §2
B16 [10] = experiment: Percent increase in life span when compound administered at 12.5 mg/kg against B-16 melanoma cells in […] mice; format: functional; conditions: Mus musculus
Method in brief: (§5)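 Median % increase in life span versus controls and % survivors are recorded at the optimal dose. ILS ≥25% counts as active, and a ≥15% reduction in ILS or body weight counts as toxic.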

Colon 26 [11] = experiment: Percent survivors when compound administered at 25 mg/kg against Colon 26 cells in balb/C mice; format: functional, organism-based; set-up: dose 25 mg/kg; conditions: Mus musculus; method in brief: as §3
L1210 [12] = experiment: Percent survivors when compound administered at 25 mg/kg against L1210 leukemia cells in BDF1 mice; format: functional, organism-based; set-up: dose 25 mg/kg; conditions: Mus musculus; method in brief: as §2
B16 [13] = experiment: Percent survivors when compound administered at 12.5 mg/kg against B-16 melanoma cells in […] mice; format: functional; conditions: Mus musculus; method in brief: as §5
L1210 [14] = experiment: Percent survivors when compound administered at 25 mg/kg against L1210 cisplatin resistant leukemia cells in BDF1 mice; format: functional, organism-based; set-up: dose 25 mg/kg; conditions: Mus musculus; method in brief: as §2
P388 [15] = experiment: Percent increase in life span when compound administered at 25 mg/kg against P388 leukemia cells in BDF1 mice; format: functional; conditions: Mus musculus; method in brief: as §2
L1210 [16] = experiment: Percent increase in life span when compound administered at 25 mg/kg against L1210 cisplatin resistant leukemia cells in BDF1 mice; format: functional, organism-based; set-up: dose 25 mg/kg; conditions: Mus musculus; method in brief: as §4
L1210 [17] = experiment: Percent increase in life span when compound administered at 25 mg/kg against L1210 leukemia cells in BDF1 mice; format: functional, organism-based; set-up: dose 25 mg/kg; conditions: Mus musculus; method in brief: as §4
Colon 26 [18] = experiment: Percent in life span when compound administered at 25 mg/kg against Colon 26 cells in balb/C mice; format: functional, organism-based; set-up: dose 25 mg/kg; conditions: Mus musculus; method in brief: as §1

Water solubility [8]: 100000 µg/mL
Substance: Platinum:Formic acid 9-formyloxy-3-methyl-2,4-dioxa-8,10-diaza-spiro[5.5]undec-9-yl ester

Water solubility [8]: < 200 µg/mL
Substance: Platinum:8,8-Dichloro-1,3-dioxa-7,9-diaza-spiro[4.5]decane [listing 2 of 2 here]

Water solubility [8]: 200 µg/mL
Substance: Platinum:3,3-Dichloro-8,15-dioxa-2,4-diaza-dispiro[5.2.5.2]hexadecane

More lines, now with the values behind:

Substance: Platinum:8,8-Dichloro-1,3-dioxa-7,9-diaza-spiro[4.5]decane [listing 1 of 2 here]
Increase (Colon 26 [1]): 50% | Survivors (L1210 [2]): 0% | Survivors (Colon 26 [3]): 0% | Increase (P388 [4]): 160% | Survivors (P388 [5]): 0%

Substance: Platinum:9,9-Dichloro-3-methyl-2,4-dioxa-8,10-diaza-spiro[5.5]undecane
Survivors (P388 [6]): 1% | Increase (P388 [7]): 136%

Substance: Platinum:2,4,10,15-Tetraoxa-8,16-diaza-dispiro[5.2.6.2]heptadecane-11,14-dione
Survivors (P388 [9]): 1% | Increase (B16 [10]): 56% | Survivors (Colon 26 [11]): 0% | Survivors (L1210 [12]): 1% | Survivors (B16 [13]): 0% | Survivors (L1210 [14]): 0% | Increase (P388 [15]): 120% | Increase (L1210 [16]): 44% | Increase (L1210 [17]): 110% | Increase (Colon 26 [18]): 46%
